In the library only some 1.4% were active in any assay of this set; here they are far more common.
PfGluPho inh – PfG6PD enzyme inhibitors, primary screen, biochemical, fluorescence intensity, uHTS; inhibition, % at 20 µM; 0.78% of 350,000 active; PfGluPho enzyme, NADPH resazurin-diaphorase fluorescence; glucose-6-phosphate dehydrogenase-6-phosphogluconolactonase (Plasmodium falciparum 3D7); AID 504690, 2011;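 active = inhibition reaching at least a set limit at 20 µM in the primary screen, cut at about 59% in these data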;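 note: 0% = DMSO wells with substrate and 100% = DMSO wells lacking glucose-6-phosphate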
A3A deaminase – APOBEC3A ssDNA deaminase inhibitors, primary screen, selectivity assay for APOBEC3G inhibitor project, biochemical, FAM/TAMRA oligo cleavage fluorescence; recombinant A3A, FAM/TAMRA ssDNA deamination fluorescence; 0.41% of 330,000 active; inhibition, % at 20 µM; DNA dC->dU-editing enzyme APOBEC-3A (Homo sapiens), P31941;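 active = at least 40% inhibition at 20 µM here, with at most 30% in a related deaminase screen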;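 note: plate controls were A3A with DMSO for no effect and wells lacking A3A enzyme for full effect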
HKDC1 inh – HKDC1 hexokinase inhibitors, primary screen, biochemical, fluorescence, uHTS; Q2TB90; 0.16% of 340,000 active; recombinant HKDC1, G6PDH/diaphorase resazurin coupled fluorescence; inhibition, % at 20 µM;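 active = inhibition above about 35% when tested at 20 µM, limit read from the data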;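 note: plate controls were DMSO wells with enzyme for no effect and DMSO wells lacking enzyme for full effect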
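Test system: HK5 enzyme. Quantity: 5 µg/mL HK5 final. Reagent: glucose and ATP substrates. Schedule: 90 min reaction incubation at room temperature, dark. Technique: resazurin-to-resorufin fluorescence via G6PDH and diaphorase coupling, 525/613 nm. Control set: DMSO wells with and without enzyme mix.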
A3G deaminase – APOBEC3G DNA deaminase inhibitors, primary screen, biochemical, fluorescence, single-stranded DNA substrate, uHTS | DNA dC->dU-editing enzyme APOBEC-3G (Homo sapiens), Q9HC16 | recombinant A3G, ssDNA deamination FAM/TAMRA fluorescence | inhibition, % at 20 µM | 0.28% of 330,000 active;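 active = inhibition of at least 40% at 20 µM, with no more than 30% in the related APOBEC3A deaminase screen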;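 note: plate controls were DMSO wells with A3G for no effect and wells lacking A3G enzyme for full effect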
Target sequence (Q9HC16 whole entry, looked up): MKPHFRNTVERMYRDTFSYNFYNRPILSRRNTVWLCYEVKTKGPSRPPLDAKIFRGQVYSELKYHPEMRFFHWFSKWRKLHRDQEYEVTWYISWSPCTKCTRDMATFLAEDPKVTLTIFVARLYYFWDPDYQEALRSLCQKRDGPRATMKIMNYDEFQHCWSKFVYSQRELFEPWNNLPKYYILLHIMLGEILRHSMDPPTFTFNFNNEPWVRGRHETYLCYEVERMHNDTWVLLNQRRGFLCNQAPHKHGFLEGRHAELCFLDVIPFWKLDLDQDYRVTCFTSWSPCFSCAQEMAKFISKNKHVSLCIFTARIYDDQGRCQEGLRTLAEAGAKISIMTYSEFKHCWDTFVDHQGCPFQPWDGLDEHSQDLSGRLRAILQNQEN
hiPSC survival – enhancers of single-cell hiPSC survival, primary screen, ATPlite luminescence | 100% = ROCK inhibitor wells, 0% = DMSO | survival enhancement, % at 20 µM | 0.044% of 360,000 active; in the data active = survival enhancement above about 18%;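 note: cells exposed to compounds for 16 hours before the ATP read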
APOBEC3G confirm – APOBEC3G deaminase inhibitor retest, confirmation, biochemical, fluorescence, single-stranded DNA substrate, single concentration. shares compounds with A3G deaminase. recombinant A3G ssDNA deaminase, UDG/FAM-TAMRA fluorescence. inhibition, % at 20 µM. 72% of 890 active. AID 493152, 2011;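 active = inhibition reaching a set limit in any replicate at 20 µM, the limit being 80% of the first screen's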
UDG A3G counter – E. coli UDG inhibitors, confirmation, counter-screen for APOBEC3G inhibitor project, biochemical, single concentration, fluorescence, FAM/TAMRA oligo | shares compounds with A3G deaminase | UDG counterscreen | inhibition, % at 20 µM | 710 tested, under 10 active | AID 504715, 2011;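 active = compounds giving 40% or more inhibition at 20 µM in any one of the three replicates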;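 note: plate controls were DMSO wells with UDG and oligo for no effect and DMSO wells lacking both for full effect; inhibitors lower the FAM signal released by uracil excision and alkaline cleavage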
Target sequence (P12295 whole entry, looked up): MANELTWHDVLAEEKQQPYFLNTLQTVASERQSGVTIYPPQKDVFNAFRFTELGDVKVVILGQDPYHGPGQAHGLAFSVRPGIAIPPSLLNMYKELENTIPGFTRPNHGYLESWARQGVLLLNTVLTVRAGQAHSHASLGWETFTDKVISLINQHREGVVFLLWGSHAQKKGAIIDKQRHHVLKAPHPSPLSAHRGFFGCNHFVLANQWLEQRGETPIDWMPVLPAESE
PfGluPho conf – PfG6PD inhibitors, hit retest, confirmation, biochemical, fluorescence intensity, single concentration; recombinant PfGluPho, NADPH-diaphorase-resazurin fluorescence; 34% of 2,400 active; inhibition, % at 20 µM; shares compounds with PfGluPho inh;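 active = inhibition of at least 50% at 20 µM in any single replicate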;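 note: 0% = DMSO with substrate and 100% = DMSO lacking glucose-6-phosphate substrate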
Diaph ctr 10uM – diaphorase inhibitors and chemical oxidizers, confirmation, counter-screen for P. falciparum G6PD inhibitor project, biochemical, fluorescence intensity, 10 µM NADPH. inhibition, % at 20 µM. 39% of 820 active. shares compounds with PfGluPho inh. AID 504862, 2011. diaphorase-coupled resazurin reduction, NADPH 10 uM;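 active = average inhibition reaching 50% or more with the compound at 20 µM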;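 note: resorufin red fluorescence formed as diaphorase reduces resazurin using NADPH; 0% = DMSO with enzyme and 100% = DMSO without enzyme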
Diaph ctr 30uM – diaphorase inhibitors and chemical oxidizers, confirmation, counter-screen for P. falciparum G6PD inhibitor project, biochemical, fluorescence intensity, 30 µM NADPH. 29% of 820 active. shares compounds with PfGluPho inh. Diaphorase/resazurin coupled assay, resorufin fluorescence. AID 504863, 2011. inhibition, % at 20 µM;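 active = inhibition averaging 50% or more, tested at 20 µM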;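 note: 0% = DMSO with enzyme and 100% = DMSO wells lacking diaphorase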
Numbers without * were called inactive.

How did Cc1c(Br)cccc1NC(=O)C1(C)CCN1Cc1ccccc1OC(F)F (stereo not drawn) do in these assays?
hiPSC survival: -1

How did O=C(NCCCc1ccccc1)c1ccc([N+](=O)[O-])cc1Cl do in these assays?
PfGluPho inh: 12; A3A deaminase: -4; HKDC1 inh: 4; A3G deaminase: -7; hiPSC survival: 3

How did COc1cc(/C=C/c2ccc3cccc(O)c3n2)cc(OC)c1OC do in these assays?
PfGluPho inh: -1; A3A deaminase: -4; HKDC1 inh: 2; A3G deaminase: -6; hiPSC survival: 0

Results for COc1cccc2cc(-c3ccnc(N)n3)oc12 ?
PfGluPho inh: 0; A3A deaminase: 2; HKDC1 inh: -3; A3G deaminase: -4; hiPSC survival: 0

How did COc1ccc(OC)c(N=c2ssnc2Cl)c1 do in these assays?
PfGluPho inh: 82*; A3A deaminase: 1; HKDC1 inh: 3; A3G deaminase: 74*; hiPSC survival: -1; APOBEC3G confirm: 69*; UDG A3G counter: -4; PfGluPho conf: 30

What do the screens show for `COc1ccc(C(=O)Nc2ccc3nc(C)sc3c2)cc1S(=O)(=O)N1CCOCC1`?
PfGluPho inh: -9; hiPSC survival: 2

Results for O=[N+]([O-])c1ccc(N2CCN(c3ccc(O)cc3)CC2)cn1 ?
PfGluPho inh: 62*; A3A deaminase: 2; HKDC1 inh: 5; A3G deaminase: 47*; hiPSC survival: 1; APOBEC3G confirm: 13; PfGluPho conf: 38

How did O=C(NC1CCCCCC1)C(=S)N1CCOCC1 do in these assays?
PfGluPho inh: 59*; A3A deaminase: 5; HKDC1 inh: -13; A3G deaminase: 54*; hiPSC survival: 0; APOBEC3G confirm: 44*; UDG A3G counter: 1; PfGluPho conf: 24

What do the screens show for `CCC(C)(C)n1nnnc1C(c1ccc2ncccc2c1)N1CCN(c2ccc(O)cc2)CC1` (stereo not drawn)?
PfGluPho inh: 46; A3A deaminase: 2; HKDC1 inh: 8; A3G deaminase: 41*; hiPSC survival: 0; APOBEC3G confirm: 5; PfGluPho conf: 35

How did COc1ccc2[nH]c(=O)c(CN(Cc3nnnn3Cc3ccco3)C3CCCCC3)cc2c1 do in these assays?
PfGluPho inh: 35; A3A deaminase: 35; HKDC1 inh: 3; A3G deaminase: 10; hiPSC survival: 3

Results for CCC1(C)CC(C(N)=S)CCO1 (stereo not drawn) ?
PfGluPho inh: 81*; A3A deaminase: 1; HKDC1 inh: -36; A3G deaminase: 57*; hiPSC survival: -1; APOBEC3G confirm: 45*; UDG A3G counter: 4; PfGluPho conf: 64*; Diaph ctr 10uM: -13; Diaph ctr 30uM: -15

Results for CC1Sc2ccc(C(=O)NCc3ccccn3)cc2NC1=O (stereo not drawn) ?
PfGluPho inh: 60*; A3A deaminase: 3; HKDC1 inh: 0; A3G deaminase: 55*; hiPSC survival: -1; APOBEC3G confirm: 33*; UDG A3G counter: -3; PfGluPho conf: 15

How did O=[N+]([O-])c1cc(Cl)ccc1Sc1ccccn1 do in these assays?
PfGluPho inh: 51; A3A deaminase: -4; HKDC1 inh: 0; A3G deaminase: -5; hiPSC survival: 0

How did Cc1ccc(S(=O)(=O)NNc2ccccc2)cc1 do in these assays?
PfGluPho inh: 65*; A3A deaminase: 4; HKDC1 inh: -8; A3G deaminase: 68*; hiPSC survival: -2; APOBEC3G confirm: 66*; PfGluPho conf: 47*; Diaph ctr 10uM: 42; Diaph ctr 30uM: 19

Results for Cc1ccc(N=C2NC(=O)CS2)cc1 ?
PfGluPho inh: -7; A3A deaminase: -3; HKDC1 inh: -3; A3G deaminase: -5; hiPSC survival: 5

Results for CN1CCN(C(=O)c2sc(=S)n(-c3ccccc3)c2N)CC1 ?
PfGluPho inh: 82*; A3A deaminase: -4; HKDC1 inh: -5; A3G deaminase: 66*; hiPSC survival: -2; APOBEC3G confirm: 81*; UDG A3G counter: 2; PfGluPho conf: 83*; Diaph ctr 10uM: 19; Diaph ctr 30uM: -7

Results for CN(C)S(=O)(=O)N(CC(=O)N1CCN(Cc2ccccc2)CC1)c1ccccc1 ?
PfGluPho inh: -5; A3A deaminase: 33; HKDC1 inh: -5; A3G deaminase: -6; hiPSC survival: 0

How did COC(=O)C1=C(C(=O)OC)SC2(S1)C(C(=O)OC)=C(C(=O)OC)SC1=C2c2cc(C)ccc2NC1(C)C do in these assays?
PfGluPho inh: 72*; A3A deaminase: 1; HKDC1 inh: -19; A3G deaminase: 45*; hiPSC survival: 0; APOBEC3G confirm: 40*; UDG A3G counter: -3; PfGluPho conf: 26

What do the screens show for `O=C(Nc1ccccc1F)c1coc(=O)c(Br)c1`?
PfGluPho inh: 5; A3A deaminase: 10; HKDC1 inh: 0; A3G deaminase: 0; hiPSC survival: 1

How did O=C(Nc1nnc(COc2ccc(Cl)cc2)s1)c1ccco1 do in these assays?
PfGluPho inh: 66*; A3A deaminase: 5; HKDC1 inh: -13; A3G deaminase: 71*; hiPSC survival: 0; APOBEC3G confirm: 43*; UDG A3G counter: -3; PfGluPho conf: 36
